Test results published in ChEMBL document CHEMBL4014347, “Targeting Mycolic Acid Transport by Indole-2-carboxamides for the Treatment of Mycobacterium abscessus Infections” (J Med Chem, 2017).
Values after ≈ are worked out from the molar mass of the structure shown.

Experiments:
[1] = tested on: Mycobacterium tuberculosis; experiment: Antibacterial activity against Mycobacterium tuberculosis by AlamarBlue assay; format: functional
[2] = tested on: Mycobacteroides abscessus; experiment: Antibacterial activity against Mycobacterium abscessus CIP104536 after 3 to 5 days by two fold serial dilution method; format: functional
Outline: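 Broth microdilution per CLSI in cation-adjusted Mueller–Hinton broth; exponential-phase inoculum 5 × 10^6 CFU/mL; two-fold serial dilutions from highest concentration, solvent wells as control; 30 °C for 3−5 days; MIC read visually and confirmed by absorbance at 560 nm; triplicate on three independent occasions.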

[3] = tested on: Mycobacterium tuberculosis; experiment: Inhibition of C-terminal His-tagged Mycobacterium tuberculosis Ag85C expressed in Escherichia coli C41 (DE3) at 2.5 to 50 uM after 1 hr by resorufin butyrate-based fluorescence assay
Outline: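 Purified Ag85C mycolyltransferase activity measured with the fluorescent probe resorufin butyrate; compounds tested at 2.5 to 50 μM.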

[4] = Selectivity index, ratio of IC50 for African green monkey Vero cells to MIC for Mycobacterium abscessus CIP104536; format: toxicity; conditions: read-out: Selectivity Index
Vero = experiment: Cytotoxicity against African green monkey Vero cells; format: cell-based; conditions: Chlorocebus sabaeus
[5] = Selectivity index, ratio of IC50 for African green monkey Vero cells to MIC=<90 for Mycobacterium tuberculosis; format: toxicity; conditions: read-out: Selectivity Index

Compound | MIC=<90 [1] [µg/mL] | MIC [2] [µg/mL] | inhibition [3] | selectivity ratio [4] | IC50 (Vero) [µg/mL] | selectivity ratio [5]
COc1cc(OC)c2cc(C(=O)NC3CCCCCC3)[nH]c2c1 | 0.0625 (≈ 0.198 µM) | 1 (≈ 3.16 µM) |  |  |  | 
C[C@@H](NC(=O)c1cc2c(Cl)cc(Cl)cc2[nH]1)C1CCCCC1 | 2 (≈ 5.9 µM) | 0.5 (≈ 1.47 µM) |  |  |  | 
Cc1cc(C)c2cc(CNC3CCCCCCC3)[nH]c2c1 | 0.125 (≈ 0.439 µM) | 0.5 (≈ 1.76 µM) |  |  |  | 
CC(C)=CCC/C(C)=C/CNC(=O)c1cc2c(Cl)cc(Cl)cc2[nH]1 | 4 (≈ 10.9 µM) | > 32 |  |  |  | 
O=c1c2ccccc2[se]n1-c1ccccc1 |  |  | Dose-dependent effect |  |  | 
C[C@@H]1[C@@H](NC(=O)c2cc3c(F)cc(F)cc3[nH]2)C[C@H]2C[C@@H]1C2(C)C | 0.0039 (≈ 0.0117 µM) | 32 (≈ 96.3 µM) |  | ≥ 2 | ≥ 64 | ≥ 16400
Cc1ccc2cc(C(=O)NC3CCCCCC3)[nH]c2c1 | 0.0313 (≈ 0.116 µM) | 0.25 (≈ 0.925 µM) |  |  |  | 
O=C(NC1Cc2ccccc2C1)c1cc2c(Cl)cc(Cl)cc2[nH]1 | 0.25 (≈ 0.724 µM) | > 32 |  |  |  | 
Cc1cc(C)c2cc(CNC(=O)C3CCCCCC3)[nH]c2c1 | 16 (≈ 53.6 µM) | > 32 |  |  |  | 
C[C@@H]1[C@@H](NC(=O)c2cc3ccc(Br)cc3[nH]2)C[C@H]2C[C@@H]1C2(C)C | 0.0039 (≈ 0.0104 µM) | 0.125 (≈ 0.333 µM) |  |  |  | 
Cc1cc(C)c2cc(C(=O)NC3CCCCCCC3)oc2c1 | 8 (≈ 26.7 µM) | 0.5 (≈ 1.67 µM) |  |  |  | 
Cc1cc(C)c2cc(C(=O)NC3CCCCCC3)[nH]c2c1 | 0.0039 (≈ 0.0137 µM) | 0.125 (≈ 0.44 µM) |  | 128 | 16 (≈ 56.3 µM) | 4100
O=C(NC12CC3CC(CC(C3)C1)C2)c1cc2c(Cl)cc(Cl)cc2[nH]1 | 0.0039 (≈ 0.0107 µM) | > 32 |  | ≥ 1 | ≥ 32 | ≥ 8210
O=C(NC1CCCCCC1)c1cc2c(F)cc(F)cc2[nH]1 | 0.031 (≈ 0.106 µM) | 0.125 (≈ 0.428 µM) |  |  |  | 
C[C@@H]1[C@@H](NC(=O)c2cc3c(Cl)cc(Cl)cc3[nH]2)C[C@H]2C[C@@H]1C2(C)C | 0.0078 (≈ 0.0214 µM) | 128 (≈ 350 µM) |  | 0.125 | 16 (≈ 43.8 µM) | 2050
Cc1cc(C)c2[nH]c(C(=O)NC3CCCCCC3)cc2c1 | 0.0625 (≈ 0.22 µM) | 0.25 (≈ 0.879 µM) |  |  |  | 
Cc1cccc2[nH]c(C(=O)NC3CCCCCC3)cc12 | 0.0313 (≈ 0.116 µM) | 0.25 (≈ 0.925 µM) |  |  |  | 
CO[C@H]1/C=C/O[C@@]2(C)Oc3c(C)c(O)c4c(O)c(c(/C=N/N5CCN(C)CC5)c(O)c4c3C2=O)NC(=O)/C(C)=C\C=C\[C@H](C)[C@H](O)[C@@H](C)[C@@H](O)[C@@H](C)[C@H](OC(C)=O)[C@@H]1C [RIFAMPIN] |  |  |  |  | > 256 | 
O=C(NC1CCCCCCC1)c1cc2cc(Cl)ccc2o1 | 8 (≈ 26.2 µM) | 0.5 (≈ 1.64 µM) |  |  |  | 
CC1(C)C2CC[C@@]1(C)C(NC(=O)c1cc3c(Cl)cc(Cl)cc3[nH]1)C2 (stereo partly drawn) | 0.0156 (≈ 0.0427 µM) | > 32 |  | 0.25 | 8 (≈ 21.9 µM) | 513
Cc1cc(C)c2cc(C(=O)NC34CC5CC(CC(C5)C3)C4)oc2c1 | 1 (≈ 3.09 µM) | 1 (≈ 3.09 µM) |  |  |  | 
O=C(NC1CCC2(CCCCC2)CC1)c1cc2c(Cl)cc(Cl)cc2[nH]1 | 0.001953 (≈ 0.00515 µM) | > 32 |  | ≥ 2 | ≥ 64 | ≥ 32800
Cc1cccc2cc(C(=O)NC3CCCCCC3)[nH]c12 | 1 (≈ 3.7 µM) | 16 (≈ 59.2 µM) |  |  |  | 
CCCCCCCCNC(=O)c1cc2c(Cl)cc(Cl)cc2[nH]1 | 128 (≈ 375 µM) | > 32 |  |  |  | 
O=C(NC1CCCCCCC1)c1cc2c(C(F)(F)F)cc(C(F)(F)F)cc2[nH]1 | 0.0156 (≈ 0.0384 µM) | 0.5 (≈ 1.23 µM) |  |  |  | 
O=C(NC12CC3CC(CC(C3)C1)C2)c1cc2ccc(Br)cc2[nH]1 | 0.0156 (≈ 0.0418 µM) | 16 (≈ 42.9 µM) |  | ≥ 4 | ≥ 64 | ≥ 4100
NNC(=O)c1ccncc1 [ISONIAZID] | 0.04 (≈ 0.292 µM) |  |  |  | > 256 | > 6400
Cc1ccc2[nH]c(C(=O)NC3CCCCCC3)cc2c1 | 0.25 (≈ 0.925 µM) | 0.25 (≈ 0.925 µM) |  |  |  | 
O=C(Nc1nc2ccc(OC(F)(F)F)cc2s1)C1CCCCCC1 | 128 (≈ 357 µM) | > 32 |  |  |  | 
